{"source": "ChEMBL document CHEMBL4219038", "about": "“1-Thiazol-2-yl-N-3-methyl-1H-pyrozole-5-carboxylic acid derivatives as antitumor agents” (Bioorg Med Chem Lett, 2017)", "key": {"[1]": {"experiment": "Cmax in J:Nu mouse plasma at 60 mg/kg, po qd for 7 days followed by 120 mg/kg, po qd for 5 days from day 8 to 13", "format": "ADME, organism-based", "design": "dose 60 mg/kg, route oral", "procedure,_shortened": "(§1)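 J:Nu female mice, N = 4 per group, dosed orally once daily at 10, 30 or 60 mpk in 5% NMP, 10% PEG-400, 15% Solutol, 70% D5W. The 30 and 60 mpk groups were raised to 90 and 120 mpk from day 8 to 13.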"}, "Mus musculus [2]": {"system": "Mus musculus", "experiment": "Toxicity in J:Nu mouse assessed as induction of changes in critical clinical parameters at 60 mg/kg, po qd for 7 days followed by 120 mg/kg, po qd for 5 days from day 8 to 13", "format": "organism-based", "conditions": "in vivo", "procedure,_shortened": "(§2)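 In J:Nu female mice (N = 4 per group), dosing was oral once daily at 30 or 60 mg/kg in 5% NMP/10% PEG-400/15% Solutol/70% D5W for 7 days. Doses were then raised to 90 or 120 mg/kg respectively on days 8–13. Clinical signs and body weights were recorded daily. Gross pathology, with spleen and liver weights, was done 48 h after the last dose.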"}, "[3]": {"experiment": "Kinetic solubility of the compound in PBS buffer at pH 7.4", "format": "physicochemical", "conditions": "read-out: Kinetic_solubility", "procedure,_shortened": "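Kinetic solubility measured in PBS buffer, pH 7.4.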"}, "[4]": {"experiment": "Volume of distribution at steady state in iv dosed mouse", "format": "ADME, organism-based", "conditions": "in vivo, read-out: Vdss"}, "Mus musculus [5]": {"system": "Mus musculus", "experiment": "Toxicity in J:Nu mouse assessed as induction of adverse effects at 10 to 120 mg/kg, po qd for 13 days", "format": "organism-based", "conditions": "in vivo, 312 h", "procedure,_shortened": "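Oral once-daily dosing of J:Nu female mice (N = 4 per group) at 10, 30 and 60 mg/kg for 7 days. The 30 and 60 mg/kg groups were escalated to 90 and 120 mg/kg on days 8–13. Clinical signs and body weights were recorded every day.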"}, "[6]": {"experiment": "Tmax in po dosed mouse", "format": "ADME, organism-based", "conditions": "in vivo"}, "[7]": {"experiment": "Dose normalized AUC (0 to infinity) in J:Nu mouse plasma at 30 mg/kg, po qd for 7 days followed by 90 mg/kg, po qd for 5 days from day 8 to 13", "format": "ADME, organism-based", "conditions": "in vivo", "procedure,_shortened": "as §1"}, "Mus musculus [8]": {"system": "Mus musculus", "experiment": "Toxicity in J:Nu mouse assessed as organ damage at 60 mg/kg, po qd for 7 days followed by 120 mg/kg, po qd for 5 days from day 8 to 13 measured 48 hrs after post last dose by pathology analysis", "format": "organism-based", "conditions": "in vivo", "procedure,_shortened": "as §2"}, "Mus musculus [9]": {"system": "Mus musculus", "experiment": "Ratio of AUC (0 to infinity) in mouse at 2.5 mg/kg, po to Cmax in mouse at 50 mg/kg, po", "format": "ADME, organism-based", "conditions": "in vivo"}, "Mus musculus [10]": {"system": "Mus musculus", "experiment": "Toxicity in J:Nu mouse assessed as induction of changes in critical clinical parameters at 30 mg/kg, po qd for 7 days followed by 90 mg/kg, po qd for 5 days from day 8 to 13", "format": "organism-based", "conditions": "in vivo", "procedure,_shortened": "as §2"}, "[11]": {"experiment": "MRT in mouse at 2.5 mg/kg, po", "format": "ADME, organism-based", "conditions": "in vivo"}, "[12]": {"experiment": "AUC (0 to infinity) in J:Nu mouse plasma at 60 mg/kg, po qd for 7 days followed by 120 mg/kg, po qd for 5 days from day 8 to 13", "format": "ADME, organism-based", "design": "dose 60 mg/kg, route oral, time infinity", "procedure,_shortened": "as §1"}, "Mus musculus [13]": {"system": "Mus musculus", "experiment": "Toxicity in J:Nu mouse assessed as changes in organ weight at 60 mg/kg, po qd for 7 days followed by 120 mg/kg, po qd for 5 days from day 8 to 13 measured 48 hrs after post last dose by pathology analysis", "format": "organism-based", "conditions": "in vivo", "procedure,_shortened": "as §2"}, "MCF7": {"system": "MCF7", "experiment": "Antiproliferative activity against human MCF7 cells", "format": "functional, cell-based"}, "[14]": {"experiment": "AUC (0 to infinity) in mouse at 100 mg/kg", "format": "ADME, organism-based", "design": "dose 100 mg/kg, time infinity", "conditions": "in vivo"}, "[15]": {"experiment": "Cmax in mouse at 100 mg/kg", "format": "ADME, organism-based", "design": "dose 100 mg/kg", "conditions": "in vivo"}, "A2780": {"system": "A2780", "experiment": "Antiproliferative activity against human A2780 cells", "format": "functional, cell-based"}, "Mus musculus [16]": {"system": "Mus musculus", "experiment": "Ratio of AUC (0 to infinity) in mouse at 2.5 mg/kg, po to Cmax in mouse at 10 mg/kg, po", "format": "ADME, organism-based", "conditions": "in vivo"}, "[17]": {"experiment": "Cmax in mouse at 10 mg/kg", "format": "ADME, organism-based", "design": "dose 10 mg/kg", "conditions": "in vivo"}, "[18]": {"experiment": "AUC (0 to infinity) in iv dosed mouse", "format": "ADME, organism-based", "design": "time infinity, route intravenous", "conditions": "in vivo"}, "[19]": {"experiment": "Plasma concentration (7 hrs) in J:Nu mouse at 30 mg/kg, po qd for 7 days measured on day 1", "format": "ADME, organism-based", "procedure,_shortened": "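J:Nu female mice, N = 4 per group, dosed orally once daily at 10, 30 or 60 mg/kg in 5% NMP, 10% PEG-400, 15% Solutol, 70% D5W. Blood was sampled every other day, alternating Cmax and predose draws. Plasma concentration was taken 7 h after dosing.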"}, "Jurkat": {"system": "Jurkat", "experiment": "Antiproliferative activity against human Jurkat cells", "format": "functional, cell-based"}, "BJAB": {"system": "BJAB", "experiment": "Induction of apoptosis in human BJAB cells by high content cell imaging studies", "format": "functional, cell-based"}, "[20]": {"experiment": "AUC (0 to infinity) in J:Nu mouse plasma at 10 mg/kg, po qd for 7 days", "format": "ADME, organism-based", "design": "dose 10 mg/kg, route oral, time infinity", "procedure,_shortened": "as §1"}, "[21]": {"experiment": "Protein binding in mouse plasma", "format": "ADME, cell-free", "conditions": "read-out: PPB (converted)"}, "Mus musculus [22]": {"system": "Mus musculus", "experiment": "Ratio of Cmax in mouse at 2.5 mg/kg, po to Cmax in mouse at 50 mg/kg, po", "format": "ADME, organism-based", "conditions": "in vivo"}, "[23]": {"experiment": "Toxicity in J:Nu mouse assessed as maximum tolerated dose at 10 to 120 mg/kg, po qd for 13 days", "format": "organism-based", "conditions": "in vivo"}}, "note": "Calls of active or inactive are those of the source. The rule behind the calls is not given here."}
{"compound": "Cc1nn(-c2nc(-c3ccc(Cl)c(Cl)c3)c(SC(C)C)s2)c(C(=O)O)c1-c1cc(Cl)cc(Cl)c1", "values": [{"measurement": "Cmax", "setting": "[1]", "result": 128, "unit": "µg/mL"}, {"measurement": "Activity", "setting": "Mus musculus [2]", "result": "Non-Toxic"}, {"measurement": "solubility kinetic", "setting": "[3]", "result": 40.2, "unit": "µM"}, {"measurement": "Vd", "setting": "[4]", "result": 0.444, "unit": "L/kg"}, {"measurement": "Activity", "setting": "Mus musculus [5]", "result": "Non-Toxic"}, {"measurement": "Tmax", "setting": "[6]", "result": 5, "unit": "h"}, {"measurement": "AUC/dose", "setting": "[7]", "result": 16500, "unit": "ng·kg·h/mL/mg"}, {"measurement": "Activity", "setting": "Mus musculus [8]", "result": "Non-Toxic"}, {"measurement": "Ratio", "setting": "Mus musculus [9]", "result": 8.7}, {"measurement": "Activity", "setting": "Mus musculus [10]", "result": "Non-Toxic"}, {"measurement": "MRT", "setting": "[11]", "result": 15.1, "unit": "h"}, {"measurement": "AUC(0-inf)", "setting": "[12]", "result": 1540, "unit": "µg·h/mL"}, {"measurement": "Activity", "setting": "Mus musculus [13]", "result": "Non-Toxic"}, {"measurement": "IC50", "setting": "MCF7", "result": 0.26, "unit": "µM"}, {"measurement": "AUC(0-inf)", "setting": "[14]", "result": 2120, "unit": "µg·h/mL"}, {"measurement": "Cmax", "setting": "[15]", "result": 131, "unit": "µg/mL"}, {"measurement": "IC50", "setting": "A2780", "result": 0.29, "unit": "µM"}, {"measurement": "Ratio", "setting": "Mus musculus [16]", "result": 10}, {"measurement": "Cmax", "setting": "[17]", "result": 15.7, "unit": "µg/mL"}, {"measurement": "AUC(0-inf)", "setting": "[18]", "result": 10.7, "unit": "µg·h/mL"}, {"measurement": "concentration at 7 h", "setting": "[19]", "result": 63.6, "unit": "µg/mL"}, {"measurement": "IC50", "setting": "Jurkat", "result": 0.5, "unit": "µM"}, {"measurement": "Activity", "setting": "BJAB", "result": "Active"}, {"measurement": "AUC(0-inf)", "setting": "[20]", "result": 330, "unit": "µg·h/mL"}, {"measurement": "fraction unbound", "setting": "[21]", "result": 0.008}, {"measurement": "Ratio", "setting": "Mus musculus [22]", "result": 8.8}, {"measurement": "MTD at 312 h", "setting": "[23]", "result": 90, "unit": "mg/kg"}]}
